Reference: ChEMBL document CHEMBL4689842, “EUbOPEN Chemogenomics Library wave 1” (2021)

Tested on: U2OS
Experiment: Multiplex assay against U2OS
Type: toxicity, cell-based
Settings: human
Method in brief: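 Hoechst33342, BioTracker Green Microtubule Cytoskeleton Dye, MitoTracker Red and Annexin V Alexa Fluor 680 were added to live cells at seeding, and imaging on a CQ1 microscope at 37°C and 5% CO2 followed compound addition. Gating by CellPathfinder machine learning separated cells into Hoechst high-intensity objects or normal cells, then normal cells into healthy, pyknosed or fragmented nuclei, then pyknosed cells into mitotic or apoptotic. Per cents of healthy-nucleus cells are reported for the tubulin, mitochondrial-mass and membrane-permeability phenotypes.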

[1] = 12 h, 1 µM, compound concentration 1 uM, replicate 1
[2] = 12 h, 1 µM, compound concentration 1 uM, replicate 2
[3] = 12 h, 10 µM, compound concentration 10 uM, replicate 1
[4] = 12 h, 10 µM, compound concentration 10 uM, replicate 2
[5] = 24 h, 1 µM, compound concentration 1 uM, replicate 1
[6] = 24 h, 1 µM, compound concentration 1 uM, replicate 2
[7] = 24 h, 10 µM, compound concentration 10 uM, replicate 1
[8] = 24 h, 10 µM, compound concentration 10 uM, replicate 2
[9] = 48 h, 1 µM, compound concentration 1 uM, replicate 1
[10] = 48 h, 1 µM, compound concentration 1 uM, replicate 2
[11] = 48 h, 10 µM, compound concentration 10 uM, replicate 1
[12] = 48 h, 10 µM, compound concentration 10 uM, replicate 2

Cl.NC[C@@H]1O[C@H](C23CC4CC(CC(C4)C2)C3)Cc2c1ccc(O)c2O
Population Apoptotic (%) [1]: 60%
Population Fragmented Nuclei (%) [1]: 10%
Population Healthy Nuclei (%) [1]: 80%
Population Hoechst High Intensity Objects (%) [1]: 7%
Population Membrane Permeable-Phenotype (%) [1]: 5%
Population Mitochondria Different-Phenotype (%) [1]: 11%
Population Mitotic Cells (%) [1]: 40%
Population Normal (%) [1]: 92%
Population Pyknosed Nuclei (%) [1]: 9%
Population Tubulin-Different-Phenotype (%) [1]: 6%
Total Cell Count [1]: 116
Population Apoptotic (%) [2]: 0%
Population Fragmented Nuclei (%) [2]: 6%
Population Healthy Nuclei (%) [2]: 91%
Population Hoechst High Intensity Objects (%) [2]: 3%
Population Membrane Permeable-Phenotype (%) [2]: 2%
Population Mitochondria Different-Phenotype (%) [2]: 9%
Population Mitotic Cells (%) [2]: 100%
Population Normal (%) [2]: 96%
Population Pyknosed Nuclei (%) [2]: 2%
Population Tubulin-Different-Phenotype (%) [2]: 10%
Total Cell Count [2]: 95
Population Apoptotic (%) [3]: 37%
Population Fragmented Nuclei (%) [3]: 31%
Population Healthy Nuclei (%) [3]: 36%
Population Hoechst High Intensity Objects (%) [3]: 8%
Population Membrane Permeable-Phenotype (%) [3]: 3%
Population Mitochondria Different-Phenotype (%) [3]: 13%
Population Mitotic Cells (%) [3]: 62%
Population Normal (%) [3]: 92%
Population Pyknosed Nuclei (%) [3]: 31%
Population Tubulin-Different-Phenotype (%) [3]: 5%
Total Cell Count [3]: 150
Population Apoptotic (%) [4]: 52%
Population Fragmented Nuclei (%) [4]: 39%
Population Healthy Nuclei (%) [4]: 32%
Population Hoechst High Intensity Objects (%) [4]: 10%
Population Membrane Permeable-Phenotype (%) [4]: 9%
Population Mitochondria Different-Phenotype (%) [4]: 22%
Population Mitotic Cells (%) [4]: 47%
Population Normal (%) [4]: 89%
Population Pyknosed Nuclei (%) [4]: 27%
Population Tubulin-Different-Phenotype (%) [4]: 27%
Total Cell Count [4]: 76
Population Apoptotic (%) [5]: 46%
Population Fragmented Nuclei (%) [5]: 11%
Population Healthy Nuclei (%) [5]: 79%
Population Hoechst High Intensity Objects (%) [5]: 7%
Population Membrane Permeable-Phenotype (%) [5]: 2%
Population Mitochondria Different-Phenotype (%) [5]: 3%
Population Mitotic Cells (%) [5]: 53%
Population Normal (%) [5]: 92%
Population Pyknosed Nuclei (%) [5]: 9%
Population Tubulin-Different-Phenotype (%) [5]: 9%
Total Cell Count [5]: 146
Population Apoptotic (%) [6]: 42%
Population Fragmented Nuclei (%) [6]: 8%
Population Healthy Nuclei (%) [6]: 85%
Population Hoechst High Intensity Objects (%) [6]: 2%
Population Membrane Permeable-Phenotype (%) [6]: 5%
Population Mitochondria Different-Phenotype (%) [6]: 10%
Population Mitotic Cells (%) [6]: 57%
Population Normal (%) [6]: 97%
Population Pyknosed Nuclei (%) [6]: 6%
Population Tubulin-Different-Phenotype (%) [6]: 12%
Total Cell Count [6]: 114
Population Apoptotic (%) [7]: 76%
Population Fragmented Nuclei (%) [7]: 38%
Population Healthy Nuclei (%) [7]: 33%
Population Hoechst High Intensity Objects (%) [7]: 6%
Population Membrane Permeable-Phenotype (%) [7]: 7%
Population Mitochondria Different-Phenotype (%) [7]: 7%
Population Mitotic Cells (%) [7]: 23%
Population Normal (%) [7]: 93%
Population Pyknosed Nuclei (%) [7]: 27%
Population Tubulin-Different-Phenotype (%) [7]: 17%
Total Cell Count [7]: 161
Population Apoptotic (%) [8]: 92%
Population Fragmented Nuclei (%) [8]: 50%
Population Healthy Nuclei (%) [8]: 29%
Population Hoechst High Intensity Objects (%) [8]: 18%
Population Membrane Permeable-Phenotype (%) [8]: 26%
Population Mitochondria Different-Phenotype (%) [8]: 26%
Population Mitotic Cells (%) [8]: 7%
Population Normal (%) [8]: 81%
Population Pyknosed Nuclei (%) [8]: 20%
Population Tubulin-Different-Phenotype (%) [8]: 26%
Total Cell Count [8]: 80
Population Apoptotic (%) [9]: 33%
Population Fragmented Nuclei (%) [9]: 8%
Population Hoechst High Intensity Objects (%) [9]: 6%
Population Membrane Permeable-Phenotype (%) [9]: 0%
Population Mitochondria Different-Phenotype (%) [9]: 14%
Population Mitotic Cells (%) [9]: 66%
Population Normal (%) [9]: 93%
Population Pyknosed Nuclei (%) [9]: 9%
Population Tubulin-Different-Phenotype (%) [9]: 12%
Total Cell Count [9]: 198
Population Apoptotic (%) [10]: 57%
Population Fragmented Nuclei (%) [10]: 11%
Population Healthy Nuclei (%) [10]: 82%
Population Hoechst High Intensity Objects (%) [10]: 3%
Population Membrane Permeable-Phenotype (%) [10]: 3%
Population Mitochondria Different-Phenotype (%) [10]: 21%
Population Mitotic Cells (%) [10]: 42%
Population Normal (%) [10]: 96%
Population Pyknosed Nuclei (%) [10]: 5%
Population Tubulin-Different-Phenotype (%) [10]: 13%
Total Cell Count [10]: 127
Population Apoptotic (%) [11]: 84%
Population Fragmented Nuclei (%) [11]: 33%
Population Healthy Nuclei (%) [11]: 33%
Population Hoechst High Intensity Objects (%) [11]: 13%
Population Membrane Permeable-Phenotype (%) [11]: 20%
Population Mitochondria Different-Phenotype (%) [11]: 16%
Population Mitotic Cells (%) [11]: 16%
Population Normal (%) [11]: 86%
Population Pyknosed Nuclei (%) [11]: 32%
Population Tubulin-Different-Phenotype (%) [11]: 37%
Total Cell Count [11]: 180
Population Apoptotic (%) [12]: 91%
Population Fragmented Nuclei (%) [12]: 50%
Population Healthy Nuclei (%) [12]: 27%
Population Hoechst High Intensity Objects (%) [12]: 34%
Population Membrane Permeable-Phenotype (%) [12]: 80%
Population Mitochondria Different-Phenotype (%) [12]: 53%
Population Mitotic Cells (%) [12]: 8%
Population Normal (%) [12]: 65%
Population Pyknosed Nuclei (%) [12]: 22%
Population Tubulin-Different-Phenotype (%) [12]: 66%
Total Cell Count [12]: 82
